Square brackets hold non-standard residues; d marks the D form. Peptide text beside a SMILES is read from it. 1Nal = N[C@@H](Cc1cccc2ccccc12)C(=O)O; NMeF = CN[C@@H](Cc1ccccc1)C(=O)O; pGlu = O=C1CC[C@@H](C(=O)O)N1; NMeS = CN[C@@H](CO)C(=O)O
What was measured:
[1] = Clearance in rat after iv dose (100 ug/kg); format: ADME, organism-based; conditions: in vivo, 0.1 mg/kg
Summary of the method: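 Castrate male rats given 100 μg/kg iv bolus; blood sampled over 6 h with EDTA anticoagulant. Plasma levels by RIA with antibody recognizing C-terminal Leu-Arg-Pro-NHEt or Leu-Arg-Pro-GlyNH₂ (rabbit antisera C-402 with [125I-Tyr⁵]leuprolide tracer, or 5328W with [125I-Tyr⁵,DLys⁶]LHRH). AUC by trapezoidal rule; whole-body clearance = dose/AUC, mL/min per kg.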

Rattus norvegicus [2] = organism: Rattus norvegicus; test: Intestinal stability against rat jejunum sac, activity is expressed as T1/2; format: functional
Summary of the method: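 Rat jejunal sac in vitro; T1/2 taken as time, in min, for lumenal compound concentration to fall by 50%.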

chymotrypsin = test: Chymotrypsin degradation half-life was determined; format: ADME
Rattus norvegicus [3] = organism: Rattus norvegicus; test: Tested in vitro for LH release from cultured rat pituitary cells, activity is expressed as pD2 value; format: functional, Pituitary gland cell
Summary of the method: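 Cultured rat pituitary cells; LH release measured across agonist concentrations; pD2 = negative log of agonist concentration giving 50% of maximal LH release.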

Rattus norvegicus [4] = organism: Rattus norvegicus; test: In vitro for LH release inhibition from cultured rat pituitary cells, activity is expressed as pA2 value; format: functional, cell-based; conditions: Pituitary gland cell, read-out: pA2 (converted)
Summary of the method: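 Cultured rat pituitary cells releasing LH in response to agonist; pA2 = negative log of antagonist concentration requiring 2-fold more agonist for LH release.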

clearance [1] | half-life (chymotrypsin) | SMILES | T1/2 (Rattus norvegicus [2]) | pD2 (Rattus norvegicus [3]) | Kb (Rattus norvegicus [4])
16.9 mL/min/kg | > 60 min | CCNC(=O)[C@@H]1CCCN1C(=O)[C@H](CCCN=C(N)N)NC(=O)[C@H](CC(C)C)NC(=O)[C@@H](CC(C)C)NC(=O)[C@H](Cc1ccc(O)cc1)NC(=O)[C@H](CO)N(C)C(=O)[C@H](Cc1c[nH]c2ccccc12)NC(=O)[C@H](Cc1c[nH]cn1)NC(=O)[C@@H]1CCC(=O)N1 ([pGlu]HW[NMeS]Y[dL]LRP-NHEt) | > 90 min | – | –
9.77 mL/min/kg | 1 min | CC(C)C[C@H](NC(=O)[C@@H](CC(C)C)NC(=O)[C@H](Cc1ccc(O)cc1)NC(=O)[C@H](CO)NC(=O)[C@H](Cc1c[nH]c2ccccc12)NC(=O)[C@H](Cc1c[nH]cn1)NC(=O)[C@@H]1CCC(=O)N1)C(=O)N[C@@H](CCCN=C(N)N)C(=O)N1CCC[C@H]1C(=O)N(C)CC(N)=O | 8.4 min | 8.73 | –
8.3 mL/min/kg | 1 min | CCNC(=O)[C@@H]1CCCN1C(=O)[C@H](CCCN=C(N)N)NC(=O)[C@H](CC(C)C)N(C)C(=O)[C@@H](CC(C)C)NC(=O)[C@H](Cc1ccc(O)cc1)NC(=O)[C@H](CO)NC(=O)[C@H](Cc1c[nH]c2ccccc12)NC(=O)[C@H](Cc1c[nH]cn1)NC(=O)[C@@H]1CCC(=O)N1 | 4.1 min | 10.45 | –
14.4 mL/min/kg | > 60 min | CCNC(=O)[C@@H]1CCCN1C(=O)[C@H](CCCN=C(N)N)NC(=O)[C@H](CC(C)C)NC(=O)[C@@H](CC(C)C)NC(=O)[C@H](Cc1ccc(O)cc1)NC(=O)[C@H](CO)NC(=O)[C@H](Cc1cccc2ccccc12)N(C)C(=O)[C@H](Cc1c[nH]cn1)NC(=O)[C@@H]1CCC(=O)N1 | 44 min | – | 257 nM
– | 1 min | CCNC(=O)[C@@H]1CCCN1C(=O)[C@H](CCCN=C(N)N)N(C)C(=O)[C@H](CC(C)C)NC(=O)[C@@H](CC(C)C)NC(=O)[C@H](Cc1ccc(O)cc1)NC(=O)[C@H](CO)NC(=O)[C@H](Cc1c[nH]c2ccccc12)NC(=O)[C@H](Cc1c[nH]cn1)NC(=O)[C@@H]1CCC(=O)N1 | 6.6 min | 7 | –

More lines, now with the values behind:

SMILES | clearance [1] | half-life (chymotrypsin) | T1/2 (Rattus norvegicus [2]) | pD2 (Rattus norvegicus [3]) | Kb (Rattus norvegicus [4])
CC(C)C[C@H](NC(=O)[C@@H](Cc1ccc2ccccc2c1)NC(=O)[C@H](Cc1ccc(O)cc1)N(C)C(=O)[C@H](CO)NC(=O)[C@H](Cc1c[nH]c2ccccc12)NC(=O)[C@H](Cc1c[nH]cn1)NC(=O)[C@@H]1CCC(=O)N1)C(=O)N[C@@H](CCCN=C(N)N)C(=O)N1CCC[C@H]1C(=O)NCC(N)=O | 3.4 mL/min/kg | > 60 min | 33 min | 10.95 | –
CC(C)C[C@H](NC(=O)[C@@H](Cc1ccc2ccccc2c1)NC(=O)[C@H](Cc1ccc(O)cc1)NC(=O)[C@H](CO)NC(=O)[C@H](Cc1c[nH]c2ccccc12)NC(=O)[C@H](Cc1ccccc1)N(C)C(=O)[C@@H]1CCC(=O)N1)C(=O)N[C@@H](CCCN=C(N)N)C(=O)N1CCC[C@H]1C(=O)NCC(N)=O | – | – | – | – | 1.58 nM
CCNC(=O)[C@@H]1CCCN1C(=O)[C@H](CCCNC(=N)N)NC(=O)[C@H](CC(C)C)NC(=O)[C@@H](CC(C)C)NC(=O)[C@H](Cc1ccc(O)cc1)NC(=O)[C@H](CO)NC(=O)[C@H](Cc1c[nH]c2ccccc12)NC(=O)[C@H](Cc1c[nH]cn1)NC(=O)[C@@H]1CCC(=O)N1 [LEUPROLIDE] | 9 mL/min/kg | 1 min | 4 min | – | –
CCNC(=O)[C@@H]1CCCN1C(=O)[C@H](CCCN=C(N)N)NC(=O)C(CC(C)C)NC(=O)C(CC(C)C)NC(=O)[C@H](Cc1ccc(O)cc1)NC(=O)[C@H](CO)NC(=O)[C@H](Cc1c[nH]c2ccccc12)NC(=O)[C@H](Cc1ccccc1)N(C)C(=O)[C@@H]1CCC(=O)N1 (stereo in doubt) | 31 mL/min/kg | 6 min | 18 min | – | 29.5 nM
CC(C)C[C@H](NC(=O)[C@@H](Cc1ccc2ccccc2c1)NC(=O)[C@H](Cc1ccc(O)cc1)NC(=O)[C@H](CO)N(C)C(=O)[C@H](Cc1c[nH]c2ccccc12)NC(=O)[C@H](Cc1c[nH]cn1)NC(=O)[C@@H]1CCC(=O)N1)C(=O)N[C@@H](CCCN=C(N)N)C(=O)N1CCC[C@H]1C(=O)NCC(N)=O | 27.6 mL/min/kg | > 60 min | 47 min | 11.3 | –
CCNC(=O)[C@@H]1CCCN1C(=O)[C@H](CCCN=C(N)N)NC(=O)[C@H](CC(C)C)NC(=O)[C@@H](Cc1c[nH]c2ccccc12)NC(=O)[C@H](Cc1ccc(O)cc1)NC(=O)[C@H](CO)NC(=O)[C@H](Cc1c[nH]c2ccccc12)NC(=O)[C@H](Cc1ccccc1)N(C)C(=O)[C@@H]1CCC(=O)N1 ([pGlu][NMeF]WSY[dW]LRP-NHEt) | 44.5 mL/min/kg | 3.7 min | 44.4 min | – | –
CC(C)C[C@H](NC(=O)[C@@H](Cc1ccc2ccccc2c1)NC(=O)[C@H](Cc1ccc(O)cc1)NC(=O)[C@H](CO)NC(=O)[C@H](Cc1c[nH]c2ccccc12)NC(=O)[C@H](Cc1c[nH]cn1)NC(=O)[C@@H]1CCC(=O)N1)C(=O)N(C)[C@@H](CCCN=C(N)N)C(=O)N1CCC[C@H]1C(=O)NCC(N)=O | 3.87 mL/min/kg | – | – | – | 11.2 nM
CCNC(=O)[C@@H]1CCCN1C(=O)[C@H](CCCN=C(N)N)NC(=O)[C@H](CC(C)C)NC(=O)[C@@H](CC(C)C)NC(=O)[C@H](Cc1ccc(O)cc1)NC(=O)[C@H](CO)NC(=O)[C@H](Cc1cccc2ccccc12)NC(=O)[C@H](Cc1c[nH]cn1)NC(=O)[C@@H]1CCC(=O)N1 ([pGlu]H[1Nal]SY[dL]LRP-NHEt) | 28.4 mL/min/kg | > 15 min | 25 min | – | –
CCNC(=O)[C@@H]1CCCN1C(=O)[C@H](CCCN=C(N)N)NC(=O)[C@H](CC(C)C)NC(=O)[C@@H](Cc1c[nH]c2ccccc12)NC(=O)[C@H](Cc1ccc(O)cc1)NC(=O)[C@H](CO)NC(=O)[C@H](Cc1c[nH]c2ccccc12)NC(=O)[C@H](Cc1cnc[nH]1)N(C)C(=O)[C@@H]1CCC(=O)N1 | 16.4 mL/min/kg | – | – | – | 5.5 nM

— ChEMBL document CHEMBL1126585, “Effect of N-methyl substitution of the peptide bonds in luteinizing hormone-releasing hormone agonists” (J Med Chem, 1993)
